Measurements reported in article PMC4701204 (Chemistry & biology, 2015).
Entries after “also recorded” stand apart in the source; their conditions may differ.

How the values were obtained:
RAD52 WT = molecular target: T1, RAD52 WT (Homo sapiens, UniProt P43351); test: Fluorescence polarization; format: binding; settings: for Inhibition of RAD52 ssDNA binding: in vitro, Supplementary Fig. 1
T1 sequence (P43351 1-418): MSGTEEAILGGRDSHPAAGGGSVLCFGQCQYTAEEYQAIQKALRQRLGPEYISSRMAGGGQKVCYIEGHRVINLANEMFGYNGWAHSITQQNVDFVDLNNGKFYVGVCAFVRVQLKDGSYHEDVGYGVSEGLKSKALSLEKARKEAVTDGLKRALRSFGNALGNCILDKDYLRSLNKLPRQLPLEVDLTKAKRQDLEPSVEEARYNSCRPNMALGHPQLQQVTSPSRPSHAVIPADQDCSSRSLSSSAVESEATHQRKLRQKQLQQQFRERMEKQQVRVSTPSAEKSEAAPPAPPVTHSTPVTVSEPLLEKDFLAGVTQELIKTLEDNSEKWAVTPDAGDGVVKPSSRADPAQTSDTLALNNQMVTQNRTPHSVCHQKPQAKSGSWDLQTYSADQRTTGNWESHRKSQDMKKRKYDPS

[1] = molecular target: RAD52 1-209 (ssDNA binding domain) (Homo sapiens, UniProt P43351); test: Fluorescence polarization
RAD51 = RAD51 (Homo sapiens, UniProt Q06609); test: Fluorescence polarization; format: binding; settings: in vitro, FP, 280 nM RAD51, 1 mM ATP
RAD51, sequence (Q06609 whole entry, species assumed): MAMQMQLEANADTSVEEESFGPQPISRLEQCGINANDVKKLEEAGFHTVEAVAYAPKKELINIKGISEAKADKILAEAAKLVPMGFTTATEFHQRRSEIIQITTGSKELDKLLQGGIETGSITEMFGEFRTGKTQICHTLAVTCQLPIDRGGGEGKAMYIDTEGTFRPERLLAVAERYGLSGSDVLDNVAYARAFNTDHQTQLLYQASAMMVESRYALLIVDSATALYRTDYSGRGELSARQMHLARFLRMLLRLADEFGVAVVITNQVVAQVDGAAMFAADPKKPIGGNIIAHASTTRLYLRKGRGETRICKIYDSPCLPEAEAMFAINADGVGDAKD
Procedure, shortened: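 Human RAD51 (280 nM) with 1 mM ATP, 10 nM FAM-labelled ssDNA and varied test compound in pH 7.5 Tris buffer (25 mM NaCl, 0.5 mM MgCl2, 1 mM DTT, 0.01% NP-40, 0.1 mg/mL BSA). Incubated 30 min at room temp, then fluorescence polarization read. Inhibition of ssDNA binding taken from FP.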

SSA in U20S cells = test: SSA GFP reporter assay; format: cell-based; settings: 5 μM
Procedure, shortened: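 U20S cells carrying an SSA reporter exposed to test compounds at 5 μM. RAD52 siRNA versus scrambled siRNA serves as pathway control, with knockdown checked by western blot. Values are mean ± s.e.m. of triplicates, some from 3 separate experiments; two-tailed Student's t-test.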

HR in U20S cells = test: HR GFP reporter assay; format: cell-based
NHEJ in U20S cells = test: NHEJ GFP reporter assay; format: cell-based; settings: 5 μM
Procedure, shortened: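 NHEJ GFP reporter in U2OS cells, run with or without 5 μM test compound. Mean ± s.e.m. of two separate experiments, each in triplicate.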

[2] = tested on: BCR-ABL transformed murine hematopoietic 32Dcl3 cells expressing eGFP-RAD52; test: eGFP-RAD52 foci formation after cisplatin; format: cell-based; settings: cisplatin treated 32Dcl3 BCR-ABL cells
Procedure, shortened: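 Cells expressing eGFP-RAD52 pre-incubated with DMSO or test compound at several concentrations, then treated with cisplatin. Fraction of cells with eGFP-RAD52 foci scored by fluorescence microscopy. Values are mean ± s.e.m. of triplicates; two-tailed Student's t-test.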

HEK293T cells = test: eGFP-RAD52 foci formation after ionizing radiation; format: cell-based
Procedure, shortened: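 HEK293T cells expressing eGFP-RAD52 treated with test compound at several concentrations and exposed to ionizing radiation. DAPI-counterstained nuclei imaged, and the percent of cells with ≥ 5 eGFP-RAD52 foci scored. Values are average ± s.e.m. of 3 independent experiments; two-tailed Student's t-test.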

[3] = tested on: MDA-MB-436 cells complemented with BRCA1; test: eGFP-RAD52 foci formation after ionizing radiation; format: cell-based; settings: MDA-MB-436 BRCA1 complemented
Procedure, shortened: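 BRCA1-complemented MDA-MB-436 cells expressing eGFP-RAD52 were given test compound, then ionizing radiation, with or without IR as control. Nuclei stained with DAPI. Cells with ≥5 eGFP-RAD52 foci counted as percent of total. Mean ± s.e.m. of 3 independent experiments.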

RAD52-ssDNA complexes = RAD52-ssDNA complexes (Homo sapiens, UniProt P43351); test: Dissociation of pre-formed RAD52-ssDNA complexes; format: binding; settings: 30 μM, FP measured 2 min after addition
Procedure, shortened: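 RAD52–ssDNA complexes pre-formed and equilibrated for 30 min before 30 μM test compound was added. FP read 2 min later against a DNA-only control, with mean ± s.d. of 3 independent experiments. Dissociation was also tested by EMSA on non-denaturing gels.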

RAD52 = RAD52 (Homo sapiens, UniProt P43351); test: EMSA with excess ssDNA substrate; format: binding; settings: 25 μM
Procedure, shortened: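 RAD52 binding to an excess of Cy3-labelled ssDNA substrate in the presence of 25 μM test compound. Complexes resolved by EMSA on a non-denaturing gel.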

ssDNA = test: Interaction of small molecule with ssDNA; format: binding; settings: Supplementary Fig. 1
[4] = molecular target: T2, RAD52 1-209 undecamer ring (Homo sapiens, UniProt P43351); test: Native gel electrophoresis of RAD52 1-209 composition; format: biochemical
T2 sequence (P43351 1-209): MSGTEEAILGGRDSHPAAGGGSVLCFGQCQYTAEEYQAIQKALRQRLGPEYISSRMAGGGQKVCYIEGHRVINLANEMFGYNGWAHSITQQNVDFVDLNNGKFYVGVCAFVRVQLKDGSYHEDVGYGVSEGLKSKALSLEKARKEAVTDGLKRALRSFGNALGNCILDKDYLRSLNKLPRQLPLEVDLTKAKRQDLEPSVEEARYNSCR

[5] = molecular target: T2, RAD52 1-209 undecamer ring; test: Light scattering of RAD52 1-209; format: biochemical
Procedure, shortened: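 RAD52 1-209 (purified by a published method) incubated with or without test compound in 1 M or 0.15 M NaCl. Species sizes measured by light scattering. Buffer-only and compound-only controls included.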

RecA = RecA (Escherichia coli, UniProt P0A7G6); test: Effect on RecA in vitro; format: biochemical; settings: Supplementary Fig. 1
RecA, sequence (P0A7G6 whole entry, species assumed): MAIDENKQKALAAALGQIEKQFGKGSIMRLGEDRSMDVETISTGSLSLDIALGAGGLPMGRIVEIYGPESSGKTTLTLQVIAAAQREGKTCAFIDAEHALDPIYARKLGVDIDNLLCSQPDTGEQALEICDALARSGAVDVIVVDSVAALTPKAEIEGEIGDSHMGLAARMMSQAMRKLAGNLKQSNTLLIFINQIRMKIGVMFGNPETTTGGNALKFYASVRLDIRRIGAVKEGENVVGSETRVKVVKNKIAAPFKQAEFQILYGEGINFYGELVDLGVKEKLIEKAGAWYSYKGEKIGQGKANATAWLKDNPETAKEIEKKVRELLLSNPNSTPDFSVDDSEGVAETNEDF

[6] = tested on: MDA-MB-436 cells (BRCA1 deficient and BRCA1 complemented); test: Cell viability; format: cell-based; settings: for Viability of BRCA1 deficient MDA-MB-436 cells: 3 day time course, 20 μM 6-OH-dopa
Procedure, shortened: (§1)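 Each BRCA-deficient line tested alongside its BRCA-proficient counterpart after single-concentration test compound (olaparib or siRNA in some panels). Relative viability reported as mean ± s.e.m. of triplicates, with two-tailed Student's t-test.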

[7] = tested on: VC8 cells (BRCA2 defective); test: Cell viability / proliferation; format: cell-based, Chinese hamster; settings: 75 μM 6-OH-dopa
Procedure, shortened: as §1

[8] = tested on: CAPAN-1 cells (BRCA2 defective); test: Cell viability / proliferation; format: cell-based; settings: 10 μM 6-OH-dopa, 20 μM olaparib
Procedure, shortened: as §1

[9] = tested on: HCC1937 cells (BRCA1 deficient); test: Cell viability; format: cell-based; settings: 5 μM 6-OH-dopa
Procedure, shortened: as §1

[10] = tested on: BRCA deficient and proficient cell lines; test: Clonogenic survival assay; format: cell-based
Procedure, shortened: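 Clonogenic survival of BRCA-deficient and BRCA-proficient cell lines treated with test compound or olaparib. Mean ± s.e.m. of 3 independent experiments.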

AML patient cells = test: Clonogenic survival; format: cell-based
Procedure, shortened: (§2)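 Colony-forming survival of BRCA-deficient and BRCA-proficient leukemia patient cells after test compound or olaparib. Each data point pools cells from 3 different patients. Mean ± s.e.m. of 3 independent experiments.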

[11] = tested on: BRCA1 deficient CML patient cells; test: Clonogenic survival; format: cell-based
Procedure, shortened: as §2

MDA-MB-436 cells = test: γH2AX foci; format: cell-based; settings: more pronounced in BRCA deficient cells
[12] = tested on: BRCA deficient cells (VC8, HCC1937); test: Annexin V staining; format: cell-based; settings: BRCA deficient vs proficient cells
light scattering [13] = molecular target: the molecule itself; test: light scattering
light scattering [14] = molecular target: the molecule itself; test: light scattering; remark: listed apart in the source
native gel or EMSA = molecular target: the molecule itself; test: native gel or EMSA

NC(Cc1cc(O)c(O)cc1O)C(=O)O (racemic) [6-OH-dopa, 6-hydroxy-DL-dopa]
IC50 (RAD52 WT): 1100 nM
Percent lower IC50 for RAD52 WT compared to RAD52 1-209 (RAD52 WT): 31%
IC50 [1]: 1600 nM
Effect on RAD51 (RAD51): little or no effect; also recorded: no effect
Effect on SSA (SSA in U20S cells): consistently inhibited SSA
Effect on HR when RAD52 was suppressed (HR in U20S cells; RAD52 siRNA): had no effect on HR
Effect on HR (HR in U20S cells; U20S cells, 5 μM): little or no reduction in HR
Effect on NHEJ (NHEJ in U20S cells): only slightly inhibited NHEJ
eGFP-RAD52 foci formation [2]: suppressed eGFP-RAD52 foci formation in a dose dependent manner
eGFP-RAD52 foci (HEK293T cells): decreased the number of eGFP-RAD52 foci in a dose dependent manner
eGFP-RAD52 foci [3]: inhibited eGFP-RAD52 foci
Dissociation of pre-formed RAD52-ssDNA complexes (RAD52-ssDNA complexes): fully dissociated RAD52-ssDNA complexes
Inhibition of RAD52 in the presence of ~100-fold excess of ssDNA substrate (RAD52): continued to inhibit RAD52
Interaction with ssDNA (ssDNA): does not interact with ssDNA
Effect on RAD52 1-209 composition [4]: dissociates RAD52 complexes
Size of RAD52 1-209 species produced ([5]; high salt (1 M NaCl)): 48.3 kDa
Size of RAD52 1-209 species produced ([5]; low salt (0.15 M NaCl)): 48.3 kDa
Undecamers (270 kDa) converted into dimers (48.3 kDa) ([5]; low salt (0.15 M NaCl)): 100%
Effect on RecA (RecA): very little effect
Viability of BRCA1 deficient MDA-MB-436 cells [6]: nearly identical reduction in viability
Viability of BRCA1 deficient MDA-MB-436 cells when RAD52 expression was suppressed ([6]; RAD52 siRNA): lost its ability to significantly reduce the viability
Proliferation of VC8 cells [7]: selectively halted the proliferation
Proliferation of CAPAN-1 cells [8]: selectively halted the proliferation
Viability of HCC1937 cells [9]: selectively reduced the viability
Clonogenic survival of BRCA deficient cell lines [10]: inhibited the survival
Clonogenic survival of BRCA proficient cells ([10]; at the given doses): little or no effect
Colony formation by AML patient cells expressing normal levels of BRCA1/2 (AML patient cells): little effects
Survival of BRCA1 deficient CML patient cells [11]: significant reduction in the survival
DNA damage indicated by γH2AX foci (MDA-MB-436 cells): substantial increase in DNA damage
Apoptosis indicated by annexin V staining [12]: specifically increased apoptosis

NC(Cc1ccccc1O)C(=O)O (racemic) [DL-o-tyrosine, reference compound]
Inhibition of RAD52 ssDNA binding (RAD52 WT): failed to inhibit RAD52
Effect on RAD52 1-209 composition [4]: had no effect on RAD52 1-209 composition

N[C@H](C(=O)O)[C@H](O)c1ccc(O)c(O)c1 [L-DOPS, reference compound]
Inhibition of RAD52 ssDNA binding (RAD52 WT): failed to inhibit
Effect on SSA (SSA in U20S cells): failed to inhibit SSA

O=C(c1cc(Cc2n[nH]c(=O)c3ccccc23)ccc1F)N1CCN(C(=O)C2CC2)CC1 [olaparib, reference compound]
Viability of BRCA1 deficient MDA-MB-436 cells [6]: selectively reduced the viability
Colony formation by AML patient cells expressing normal levels of BRCA1/2 (AML patient cells): little effects

B1: RAD52 1-209 (RAD52 ssDNA binding domain, residues 1-209) (domain or fragment, human, UniProt P43351 1-209, looked up)
chain: T2 sequence (P43351 1-209)
stoichiometry N (light scattering [13]): 11
stoichiometry N (light scattering [14]): 2

B2: RAD52 WT (wild-type, full-length RAD52, Histidine-tagged) (natural protein, human, UniProt P43351 1-418, looked up)
chain: T1 sequence (P43351 1-418)
stoichiometry N (native gel or EMSA): 14
